According to ChEMBL document CHEMBL1770130, “Design, synthesis, and in vivo characterization of a novel series of tetralin amino imidazoles as γ-secretase inhibitors: discovery of PF-3084014” (Bioorg Med Chem Lett, 2011):
Active and inactive are the calls of the source. The calls are words filed in the database; no cut-off is given here.

What was measured:
[1] = Ratio of EC50 for gamma secretase-mediated notch processing in C57BL/6 mouse fetal thymic organ cultures to plasma concentration observed at brain ED50 of total beta-amyloid level
Summary of the method: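 FTOC EC50 divided by the plasma concentration at the brain ED50. That plasma concentration was obtained by linear least-squares regression of dose against measured plasma concentration in guinea pigs.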

Gamma-secretase [2] = assay: Inhibition of gamma-secretase in human H4 cells expressing APP Swedish mutant assessed as inhibition of amyloid beta (1 to x) production by whole cell assay
[3] = Effect on gamma secretase-mediated notch processing in C57BL/6 mouse fetal thymic organ cultures assessed as reduction of B and T-cell populations after 45 mins by FACS analysis
Cavia porcellus [4] = assay: Antialzheimer activity in sc dosed guinea pig assessed as reduction of total amyloid beta level in brain after 3 hrs by DELFIA-based ELISA; type: functional
Summary of the method: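 Guinea pigs dosed sc over a range of doses and brain Aβ1-X measured by DELFIA ELISA at 3 h; brain ED50 derived from the dose–response.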

human MDR1 (P-gp) = assay: Efflux ratio of permeability from basolateral to apical side to apical to basolateral side of MDCK cells expressing human MDR1; type: ADME, cell-based, Canis lupus familiaris; conditions: dog
Summary of the method: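 MDCK cells transfected with human P-glycoprotein (MDR1); efflux ratio calculated as B→A over A→B permeability.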

Gamma-secretase [5] = assay: Inhibition of gamma-secretase in human HeLa cells assessed as inhibition of amyloid beta (1 to 40) production by DELFIA-based immunoassay; type: cell-based
Cavia porcellus [6] = assay: Antialzheimer activity in guinea pig assessed as reduction of total amyloid beta level in plasma at 10 mg/kg, sc after 3 to 10 hrs by DELFIA-based ELISA; type: functional, organism-based; parameters: dose 10 mg/kg
Summary of the method: (§1)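 Guinea pigs given a single sc dose (3.2–32 mg/kg); brain, CSF and plasma taken at 3 h for the dose–response, or at intervals of 3 to 24 h after 10 mg/kg for the time course. Aβ1-X, Aβ1-40 and Aβ1-42 measured by DELFIA ELISA. Data given as percentage of vehicle; one-way ANOVA with Dunnett's post-hoc versus vehicle, p<0.05.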

Cavia porcellus [7] = assay: Antialzheimer activity in guinea pig assessed as reduction of total amyloid beta level in brain at 10 mg/kg, sc after 3 to 10 hrs by DELFIA-based ELISA; type: functional, organism-based; parameters: dose 10 mg/kg; summary of the method: as §1
[8] = Drug concentration in guinea pig brain at 3.2 mg/kg, sc; type: ADME, organism-based, Cavia porcellus; parameters: dose 3.2 mg/kg, route subcutaneous; conditions: in vivo
Summary of the method: (§2)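 Guinea pigs given a single 3.2 mg/kg sc dose; drug concentrations in plasma and brain determined at the 3 h sampling point.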

Cavia porcellus [9] = assay: Antialzheimer activity in guinea pig assessed as reduction of total amyloid beta level in plasma at 10 mg/kg, sc after 24 hrs by DELFIA-based ELISA; type: functional, organism-based; parameters: dose 10 mg/kg
Summary of the method: (§3)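 Guinea pigs dosed once at 10 mg/kg sc, tissues sampled up to 24 h. Aβ1-X in brain, CSF and plasma measured by DELFIA ELISA and expressed as percentage of vehicle; one-way ANOVA with Dunnett's test versus vehicle, p<0.05.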

Cavia porcellus [10] = assay: Antialzheimer activity in guinea pig assessed as reduction of total amyloid beta level in plasma at 3.2 mg/kg, sc after 3 hrs by DELFIA-based ELISA; type: functional; parameters: scale not given: the % may be the effect or the level left; conditions: route subcutaneous; summary of the method: as §1
Cavia porcellus [11] = assay: Reduction of marginal zone of B cell populations in guinea pig at 7 mg/kg, sc administered 3 doses over 24 hrs measured after 3 hrs last post dose by FACS analysis; type: organism-based; parameters: dose 7 mg/kg, route subcutaneous; conditions: in vivo
Summary of the method: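 Guinea pigs dosed sc at 7 mg/kg at 0, 12 and 24 h. Spleen marginal zone and whole-blood B cells counted by flow cytometry 3 h after the last dose.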

Cavia porcellus [12] = assay: Antialzheimer activity in guinea pig assessed as reduction of total amyloid beta level in cerebral spinal fluid at 10 mg/kg, sc after 3 to 10 hrs by DELFIA-based ELISA; type: functional, organism-based; parameters: dose 10 mg/kg; summary of the method: as §1
[13] = Plasma concentration in guinea pig at 3.2 mg/kg, sc; type: ADME, organism-based, Cavia porcellus; parameters: dose 3.2 mg/kg, route subcutaneous; conditions: in vivo; summary of the method: as §2
Cavia porcellus [14] = assay: Antialzheimer activity in guinea pig assessed as reduction of total amyloid beta level in brain at 10 mg/kg, sc after 24 hrs by DELFIA-based ELISA; type: functional, organism-based; parameters: dose 10 mg/kg; summary of the method: as §3
[15] = Ratio of EC50 for gamma secretase-mediated notch processing in C57BL/6 mouse fetal thymic organ cultures to IC50 for APP by whole cell assay
Cavia porcellus [16] = assay: Antialzheimer activity in guinea pig assessed as reduction of total amyloid beta level in brain at 3.2 mg/kg, sc after 3 hrs by DELFIA-based ELISA; type: functional; parameters: scale not given: the % may be the effect or the level left; conditions: route subcutaneous; summary of the method: as §1
Cavia porcellus [17] = assay: Antialzheimer activity in guinea pig assessed as reduction of total amyloid beta level in cerebral spinal fluid at 10 mg/kg, sc after 24 hrs by DELFIA-based ELISA; type: functional, organism-based; parameters: dose 10 mg/kg; summary of the method: as §3
Cavia porcellus [18] = assay: Antialzheimer activity in guinea pig assessed as reduction of total amyloid beta level in brain at 7 to 32 mg/kg, sc administered 3 doses over 24 hrs measured after 3 hrs last post dose by DELFIA-based ELISA; type: functional, organism-based
Summary of the method: (§4)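 Guinea pigs dosed sc at 7 or 32 mg/kg three times over 24 h (0, 12, 24 h). Tissues collected 3 h after the final dose, and Aβ measured by DELFIA ELISA; compared with vehicle by one-way ANOVA and Dunnett's test.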

Cavia porcellus [19] = assay: Antialzheimer activity in guinea pig assessed as reduction of total amyloid beta level in cerebral spinal fluid at 3.2 mg/kg, sc after 3 hrs by DELFIA-based ELISA; type: functional; parameters: scale not given: the % may be the effect or the level left; conditions: route subcutaneous; summary of the method: as §1
Cavia porcellus [20] = assay: Antialzheimer activity in guinea pig assessed as reduction of total amyloid beta level in plasma at 7 to 32 mg/kg, sc administered 3 doses over 24 hrs measured after 3 hrs last post dose by DELFIA-based ELISA; type: functional, organism-based; summary of the method: as §4

SMILES	IC50 (Gamma-secretase [2]) [nM]	EC50 [3] [nM]	ED50 (Cavia porcellus [4]) [mg/kg]	efflux ratio (human MDR1 (P-gp))	IC50 (Gamma-secretase [5]) [nM]	further results
CCC[C@H](N[C@H]1CCc2cc(F)cc(F)c2C1)C(=O)Nc1cn(C(C)(C)CNCC(F)(F)F)cn1	4.9	5100	14.6			Ratio [1]: 37.7
CCC[C@H](NC1CCc2cc(F)cc(F)c2C1)C(=O)Nc1cn(C(C)(C)CN2CCCC2)cn1 (mixture of isomers)	5.4			1.5	4.1	
CCC[C@H](NC(CC)CC)C(=O)Nc1cn(C(C)(C)CN2CCCC2)cn1	310			2.3	6120	
CCC[C@H](NC1Cc2ccccc2C1)C(=O)Nc1cn(C(C)(C)CN2CCCC2)cn1	272			1.8	148	
CCC[C@H](NCCC(C)C)C(=O)Nc1cn(C(C)(C)CN2CCCC2)cn1	3100			4.4	> 10000	
CCC[C@H](NC1CCc2ccccc2C1)C(=O)Nc1cn(C(C)(C)CN2CCCC2)cn1 (some centres undefined)	53.9			2.2	85.7	
CCC[C@H](N[C@H]1CCc2cc(F)cc(F)c2C1)C(=O)Nc1cn(C(C)(C)CN2CCCC2)cn1	2.9	3260	9.9			Activity (Cavia porcellus [6]): Active; Activity (Cavia porcellus [7]): Active; Drug uptake [8]: 587 ng/mL; Ratio [1]: 9.8; Activity (Cavia porcellus [9]): inactive; Activity (Cavia porcellus [10]): 30%; Activity (Cavia porcellus [11]): Non-toxic; Activity (Cavia porcellus [12]): Active; Cp [13]: 100 ng/mL; Activity (Cavia porcellus [14]): Active; Ratio [15]: > 500; Activity (Cavia porcellus [16]): 33%; Activity (Cavia porcellus [17]): inactive; Activity (Cavia porcellus [18]): Active; Activity (Cavia porcellus [19]): 31%; Activity (Cavia porcellus [20]): Active
CCC[C@H](NC1COc2ccccc2C1)C(=O)Nc1cn(C(C)(C)CN2CCCC2)cn1 (some centres undefined)	155			2.9	93.3	
CCC[C@H](NC1CCc2cc(F)ccc2C1)C(=O)Nc1cn(C(C)(C)CN2CCCC2)cn1 (mixture of isomers)	19.5			1.8	19.3	
CCC[C@H](NC1CCc2cc(Cl)ccc2C1)C(=O)Nc1cn(C(C)(C)CN2CCCC2)cn1 (mixture of isomers)	12.4			1.3	8.9	
CCC[C@H](NC(=O)Cc1cc(F)cc(F)c1)C(=O)Nc1cn(C(C)(C)CNCC(C)(C)C)cn1				8.4		
CCC[C@H](N[C@H]1CCc2cc(F)cc(F)c2C1)C(=O)Nc1cn(C(C)(C)CN(C)C)cn1	4.6	3010	16.1			
CCC[C@H](NCc1cc(F)cc(F)c1)C(=O)Nc1cn(C(C)(C)CN2CCCC2)cn1	480			1.8	499	
CCC[C@H](N[C@H]1CCc2cc(F)cc(F)c2C1)C(=O)Nc1cn(C(C)(C)CN2CCCCC2)cn1	3.3	2560	4.1			Ratio [1]: 46.1
CCC[C@H](NCCc1cc(F)cc(F)c1)C(=O)Nc1cn(C(C)(C)CN2CCCC2)cn1	754			1.9	250	
CCC[C@H](N[C@H]1CCc2cc(F)cc(F)c2C1)C(=O)Nc1cn(C(C)(C)CNC(C)C)cn1	19.3	6100	41.2			Ratio [1]: 3.5
CCC[C@H](N[C@H]1CCc2cc(F)cc(F)c2C1)C(=O)Nc1cn(C(C)(C)CN2CCOCC2)cn1	6.9	1090	2.9			Ratio [1]: 16.3
CCC[C@H](NC1CCc2cccc(Cl)c2C1)C(=O)Nc1cn(C(C)(C)CN2CCCC2)cn1 (mixture of isomers)	46.8			3.3	31	
CCC[C@H](N[C@H]1CCc2cc(F)cc(F)c2C1)C(=O)Nc1cn(C(C)(C)CNCC(C)(C)C)cn1 [NIROGACESTAT]		1830	2.3			
